Here are results for 48 sequences from the EternaBench riboswitch data.

As a reminder, the apparent Kd is a dissociation constant that holds for the conditions of the assay.

This series has as its system MS2 coat protein. As to the kind of experiment: apparent Kd, MS2 coat protein; higher = weaker binding; RNA-MaP array; FMN 200 µM where present. Summed up: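 SNAP-549-labelled MS2 coat protein, doubled from 0.7 or 1.5 nM to 3 µM, was titrated over designs transcribed by stalled E. coli RNA polymerase on Illumina sequencing-chip clusters. Titrations were run without and then with constant ligand in 100 mM Tris-HCl pH 7.5, 80 mM KCl, 4 mM MgCl2, BSA, DTT, yeast tRNA and Tween-20. The apparent Kd is the median of filtered per-cluster fits to green signal normalised to red-channel RNA signal and control-cluster median Fmax.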

Where [1] appears, read: designed as: OFF switch for flavin mononucleotide, no ligand.
The mark [2] stands for this setting: ligand present: flavin mononucleotide, designed as: OFF switch for flavin mononucleotide.
Setting [3] is: designed as: ON switch for flavin mononucleotide, no ligand.
Where [4] appears, read: ligand present: flavin mononucleotide, designed as: ON switch for flavin mononucleotide.

In the case of “AGAUCUCAAUAAGAUCCAAUACGAACAUGAGGAUCACCCAUGUAGGAUAUGCUAGAAGUAGAGUAGCAGAAGGACAAGUACCUU”, the “apparent Kd” value under setting [1] came to 18.4 nM and the “apparent Kd” value under setting [2] amounted to 15.7 nM.

Turning to “CUCACGUUAGUAGGAUAUCCGACAUGAGGAUCACCCAUGUCACUACGCCUCUAGGGAAGGUGUAAGGAGAAGGGCUGAUAAAUA”, the “apparent Kd” value is, setting by setting: under setting [3], 174 nM; under setting [4], 98 nM.

Take “CGGCCGGAUCGAGGAUAUAAGUCUAGGACAUGAGGAUCACCCAUGUAUGUCUUAGAAGGCGAUCCGGCCAGCCUGUUACAGGCA”: the “apparent Kd” value reads like this: under setting [3], 32.9 nM; under setting [4], 6.18 nM.

For the sequence “UUAUUUUGUCAAGGAUAUGUAGUAUUGAUCUGAAAACAUGAGGAUCACCCAUGUAUAUGGUGGGAACAGAAGGUGAAUGUUGAA”, the “apparent Kd” value runs as follows: under setting [1], 658 nM; under setting [2], 845 nM.

Regarding “AGAAAGUGAGGAUAUACGAAACCAGCCUAAAUGGCUGGAAAGUAGAAGGCACAUGAGGAUCACCCAUGUAAAGA”, the “apparent Kd” value reads like this: under setting [1], 24.4 nM; under setting [2], 31.6 nM.

“GGAGCACGCACAGGAUAUCCGGCGACGCUCGUCGGAGAAGGGUGACAUGAGGAUCACCCAUGUACGUGCAACUCAGUUUGAGAG”: the “apparent Kd” value is, setting by setting: under setting [3], 43.6 nM; under setting [4], 36.1 nM.

In the case of “GAGCGAAAGCUCAAUGUCGAUAGCAGAAGGACAUGAAAACAUGAAAUAACAUGAGGAUCACCCAUGUAGGAUAUGCUAUCGACU”, the “apparent Kd” value under setting [1] is 17.9 nM and the “apparent Kd” value under setting [2] worked out at 279 nM.

Turning to “UCCGAGUGAGGAUAUUGGAGUUGGUGCACUGCACAUAGGGUUAAGAAGGCACAUGAGGAUCACCCAUGUUACGU”, the “apparent Kd” value turned out to be 41.3 nM under setting [1] and 40.9 nM under setting [2].

As for “GAUCCACAUGAGGAUCACCCAUGUGAGGAUAUGAUACUAUGUACUUCGGUACAUAGUAUCAGAAGGCACAUUGA”, the “apparent Kd” value under setting [1] was found to be 114 nM and the “apparent Kd” value under setting [2] amounted to 65.9 nM.

On to “AUUAAUCAGCAGGAUAUAAGUAUCUGAAGGUGGUUAGAAGGGCUGACAUGAGGAUCACCCAUGUGCUCUUCGUG”, for which the “apparent Kd” value is, setting by setting: under setting [1], 11.7 nM; under setting [2], 18.8 nM.

In the case of “CCAGCGUAUGUGAGGAUAUGCUGGUCCUUGGAUCAGCAGAAGGCACAUGAGGAUCACCCAUGUGAUGACGUUGG”, the “apparent Kd” value by setting is: under setting [1], 50.9 nM; under setting [2], 287 nM.

With “GCCGUGAUAGCAGGAUAUGCUCCGGUUGCUCAUACAUGAGGAUCACCCAUGUCACGUGCGGUGGUGCAGAAGGGUUGAAGCGAA”, the “apparent Kd” value under setting [3] worked out at 748 nM and the “apparent Kd” value under setting [4] worked out at 219 nM.

Take “CGAGAUACGCUCGUCCGAAAGGGACAUGAGGAUCACCCAUGUAGAAGGCGAUGCGCAACUCGCAUUGAGGAUAUAUACUGCAGA”: the “apparent Kd” value under setting [1] was determined as 5.78 nM and the “apparent Kd” value under setting [2] came out at 5.89 nM.

Consider “AAAUCAGUAGGAUAUACGAUUUUGUACUAGACAGAGGAACCACAUGAGGAUCACCCAUGUAGAAGGACUAGAUA”, for which the “apparent Kd” value is 16.4 nM under setting [1] and 13.9 nM under setting [2].

“CAGUACUGAGGAUAUACAUGAGGAUCACCCAUGUGUUCCAGCUAGGAAACUAGCACUUGUAGAAGGCAGUACUG”: the “apparent Kd” value reads like this: under setting [1], 24.6 nM; under setting [2], 267 nM.

As to “UGAUCUUUUGUUAGGAUAUGCUGUUGUUUUCAACAGCAGAAGGGACAUGAGGAUCACCCAUGUCUUGUCAUAAA”, the “apparent Kd” value was 12 nM under setting [1] and 16.4 nM under setting [2].

On to “AAUCUGUCGGUAGGAUAUCAGUUUGGAGAGCCGACAUGAGGAUCACCCAUGUACAGAAUCAAGGGUGAGAAGGACCGGGUAGUU”, for which the “apparent Kd” value reads like this: under setting [3], 90.7 nM; under setting [4], 78.6 nM.

Regarding “AUACUCAUGUAAGGAUAUGCAGCCGAAACGGCUGCAGAAGGUACUAUAAUACAUGAGGAUCACCCAUGUCAAAAUAAAAUAGUC”, the “apparent Kd” value by setting is: under setting [3], 63.5 nM; under setting [4], 22.9 nM.

Regarding “AGGUGACAUGAGGAUCACCCAUGUAAGGAUAUACGGUUAGUGGAGAGAGGGAAAAGAGGUAGAAGGUACGGAGC”, the “apparent Kd” value under setting [1] was found to be 266 nM and the “apparent Kd” value under setting [2] was determined as 142 nM.

For the sequence “AGAUAACAUGUAGGAUAUCGAGGCCUGAGGCCUCGAGAAGGACAUGAGGAUCACCCAUGUAGUUGUACCAUGGAAUCACGCACU”, the “apparent Kd” value is 340 nM under setting [1] and 645 nM under setting [2].

As to “GGGAGACAUGAGGAUCACCCAUGUGAAAACGUGGCAGGAUAUGCAUGGAAACCAUACUGUGCAGAAGGGCCUUGUC”, the “apparent Kd” value is, setting by setting: under setting [3], 60.5 nM; under setting [4], 33.1 nM.

As to “AACAGCUCGUCAGGAUAUAUUAUCUUUUAAUGUAUUAAUGUACAUGAGGAUCACCCAUGUUGUUUGUAGAAGGGACGAGCUGAA”, the “apparent Kd” value amounted to 8.88 nM under setting [1] and 9.34 nM under setting [2].

Consider “CGCAUGGAGGGAGGAUAUGACAUGAGGAUCACCCAUGUAAAGGAUCCGACGUCAGAAGGCCCUAAGAAUUUACACAUUCUCUUA”, for which the “apparent Kd” value runs as follows: under setting [1], 119 nM; under setting [2], 26.7 nM.

As to “UUUAUUUUGCAAGGAUAUGUUUAAUUUUAGUUUCCUUACACAUGAGGAUCACCCAUGUUAUACUUACAGAAGGUGCGUAAUUUU”, the “apparent Kd” value runs as follows: under setting [1], 130 nM; under setting [2], 103 nM.

As to “UAGGACGUCGUAGGAUAUGUAGGAUAUUCCUACAUGAGGAUCACCCAUGUUGACAUGGAAGAAGGACAGAAGGACGAUGUCCAU”, the “apparent Kd” value under setting [3] came out at 224 nM and the “apparent Kd” value under setting [4] worked out at 4.61 nM.

With “UGUCCAUAGCAGAAGGACAUGAGGAUCACCCAUGUAAUCAUACAAAUACAUGUAGGAUAUGCUAUGGACUAAGAGCGAAAGCUC”, the “apparent Kd” value under setting [1] amounted to 8.28 nM and the “apparent Kd” value under setting [2] came out at 19.1 nM.

For the sequence “CGAGCCGGCACUGAGGAUAUUCAUAUUUAAACAUGAGGAUCACCCAUGUAGGCCAGAAGGCCUUGGGAGAAGGCAGGUCGGCUCC”, the “apparent Kd” value by setting is: under setting [3], 379 nM; under setting [4], 27.2 nM.

With “GGCGGGCGAAACAUGAGGAUCACCCAUGUGUUAUAAUUAAUAUAGGAUAUGUUUAUACUUUUUGGGCAGAAGGAUGCGCCUGCC”, the “apparent Kd” value under setting [3] was found to be 97.8 nM and the “apparent Kd” value under setting [4] came to 67.5 nM.

On to “GGAUUAAUAGUCCACAUGAGGAUCACCCAUGUAGUAUUUUGCAAGGAUAUGGUGGGACUUCGUGGCCAGAAGGUGUAAAGGAUC”, for which the “apparent Kd” value is, setting by setting: under setting [3], 128 nM; under setting [4], 99.2 nM.

As to “CCUGUGUAAGGAUAUGACAAUGGUAUCUUCGGAUACCAUUGUCAGAAGGUACAUGAGGAUCACCCAUGUAACAC”, the “apparent Kd” value came to 15 nM under setting [1] and 30.4 nM under setting [2].

For the sequence “GCCCGCCUAGCAGGAUAUACAGGUUGGCGGACAUGAGGAUCACCCAUGUAAGGCUACAUACACUUGUAGAAGGGUUGGGUGUCC”, the “apparent Kd” value stood at 93.4 nM under setting [3] and 33.7 nM under setting [4].

On to “ACAGUCACAAUAACUUGUGGGCGUGAGGAUAUAUAUGGCUCGGAGCGGACAUGAGGAUCACCCAUGUAGAAGGCACGAACUAAU”, for which the “apparent Kd” value is, setting by setting: under setting [1], 6.1 nM; under setting [2], 8.54 nM.

For “GAACGGUGAGCAGGAUAUCCACAUUGUCUCCUACAUGAGGAUCACCCAUGUGGAGAAGGGUUUAUAAGUUCGUGUAUACUCAAC”, the “apparent Kd” value by setting is: under setting [1], 6.35 nM; under setting [2], 6.9 nM.

Regarding “AAGAAUAGAAAGAUUAAUAUGAAUACAUGAGGAUCACCCAUGUAGGAUAUCGACGUCAAUGACGUCGAGAAGGACAUAAAUAAU”, the “apparent Kd” value under setting [1] stood at 9.7 nM and the “apparent Kd” value under setting [2] turned out to be 9.09 nM.

With “UUUUUAUUUAUAGGAUAUGGAAACAUGAGGAUCACCCAUGUAUGAUAAGAUAAAUUAUGAUAUGGCCAGAAGGAUAUUAUUUUU”, the “apparent Kd” value reads like this: under setting [3], 31 nM; under setting [4], 34.8 nM.

“AAAGCGUGAGGAUAUGAGGCGCCGGGCCGGUUGGUGCGGAUUCAGAAGGCACAUGAGGAUCACCCAUGUCGGUA”: the “apparent Kd” value by setting is: under setting [1], 41.1 nM; under setting [2], 96 nM.

Consider “GAUCCGUCCUAGAAGGCCAUUCAACAUGAGGAUCACCCAUGUGCGAACUGGAGGAUAUAGGUGGGAUAGGCCUAGGGCCCGGUC”, for which the “apparent Kd” value amounted to 9.38 nM under setting [3] and 6.12 nM under setting [4].

On to “CAAUUCCGAGGAUAUACAUGAGGAUCACCCAUGUCGGGCCUCAGCGUUUAGCGCCUCAGUAGAAGGCGGGUUUC”, for which the “apparent Kd” value was determined as 28.3 nM under setting [1] and 34.8 nM under setting [2].

As to “CGUGUACGAGGAUAUAGAUUAGGCGACAUGAGGAUCACCCAUGUGAUCAAUCUAUUUGGUUUAGAAGGUGUACAUG”, the “apparent Kd” value under setting [1] came out at 16.7 nM and the “apparent Kd” value under setting [2] came to 17.6 nM.

As for “ACUUGUUACUUAAUCAUUGAUUUGUAGGAUAUACGUACAUGAGGAUCACCCAUGUUACAUGGUAUGUAGAAGGACAUCUAAUUU”, the “apparent Kd” value runs as follows: under setting [1], 11 nM; under setting [2], 11.2 nM.

For “GGUUGGCGAGGAUAUACAUGAGGAUCACCCAUGUGGUCCUGUGGCUGAUCUUGCCUAUGUAGAAGGCGCAAAUC”, the “apparent Kd” value came out at 35.7 nM under setting [1] and 280 nM under setting [2].

Turning to “AUUUAAUUUAAUAAGAUCACAUGAGGAUCACCCAUGUAUAUAUAGGAUAUCAGCUCGAAUAGAGCUGAGAAGGAUAUAUACUAU”, the “apparent Kd” value runs as follows: under setting [1], 326 nM; under setting [2], 323 nM.

Take “CGAUCGUUGCAGAAGGUUAUAAUUUUAUCUACAUGUUUAACAUGAGGAUCACCCAUGUUUUUGAUGAAGGAUAUGCAAGGGUCG”: the “apparent Kd” value runs as follows: under setting [1], 6.88 nM; under setting [2], 7.12 nM.

As to “GUGUACAGAGGAUAUACAUAAGCUAGGAAACUAGCAACUUCACAUGAGGAUCACCCAUGUAGAAGGCUGUACAC”, the “apparent Kd” value under setting [1] was determined as 13.9 nM and the “apparent Kd” value under setting [2] worked out at 17.8 nM.

For the sequence “AUAAAACAUGAGGAUCACCCAUGUCAGGAUAUACCAUUCCCAUGCCAGCAUUAAAAUGGUAGAAGGGACAUGGC”, the “apparent Kd” value runs as follows: under setting [1], 49.2 nM; under setting [2], 27.2 nM.

In the case of “AAAGUUGGUAGGCCCUCGGAACAUGAGGAUCACCCAUGUAAGGAGGAUAUGCCCGGUACCCGCUGGCAGAAGGCCUUAUAAUAA”, the “apparent Kd” value came to 10.5 nM under setting [1] and 61.6 nM under setting [2].

In the case of “GUUGAUGGAGGAUAUACUGCAGUGAUUGGCAAGAAUCCAGCACAUGAGGAUCACCCAUGUAGAAGGCCAUAACA”, the “apparent Kd” value runs as follows: under setting [1], 25.8 nM; under setting [2], 63.5 nM.

Consider “AUGACCUCAGUCAGGAUAUCGGCGCGGUGACGACUCGAGAAGGGACAUGAGGAUCACCCAUGUCUCGAUUAUAG”, for which the “apparent Kd” value runs as follows: under setting [1], 15.4 nM; under setting [2], 22.2 nM.
